Active and inactive are the calls of the source.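 The calls were made as follows: active = fitted dose response curve and peak inhibition of the Kir2.1 potassium channel above 30% at some dose; inactive = no dose response or no inhibition at any dose.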
biological target: Inward rectifier potassium channel 2 (Mus musculus) (UniProt P35561); experiment: off-target blockade of inward rectifier Kir2.1 – cell-based, FluxOR thallium flux, CRC round 3, selectivity assay for KCNK9 inhibitor project, SAR follow-up (AID 588760); conditions: Kir2.1-expressing cells, 20 min; series mostly up to 30 µM; thallium flux ratio, lower = inhibition: at the top concentration
Method in brief: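 Assay system: FluxOR-loaded Kir2.1 HEK293 cells; Also added: K2SO4/Tl2SO4 stimulus; Replicates: at least duplicate measurements per concentration; Measured by: kinetic fluorescence of thallium-sensitive dye; Incubation: dye loading 90 min RT, compound 20 min RT pre-stimulus.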

Chain of Inward rectifier potassium channel 2 (Mus musculus) (P35561 whole entry, looked up): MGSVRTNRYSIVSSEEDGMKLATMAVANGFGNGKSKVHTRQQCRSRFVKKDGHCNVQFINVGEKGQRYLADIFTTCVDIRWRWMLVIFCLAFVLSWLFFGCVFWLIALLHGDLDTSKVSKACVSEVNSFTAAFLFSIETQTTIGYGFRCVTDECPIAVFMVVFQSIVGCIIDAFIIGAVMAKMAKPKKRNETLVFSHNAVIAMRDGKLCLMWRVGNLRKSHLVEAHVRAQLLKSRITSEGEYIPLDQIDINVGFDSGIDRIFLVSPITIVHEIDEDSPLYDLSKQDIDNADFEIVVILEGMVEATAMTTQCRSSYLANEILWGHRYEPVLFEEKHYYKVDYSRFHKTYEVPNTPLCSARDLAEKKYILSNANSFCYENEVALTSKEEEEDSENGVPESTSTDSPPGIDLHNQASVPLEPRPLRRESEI

Thallium flux ratio, lower = inhibition, inactive:
CC(C1CC2CCC1C2)n1c(SCc2ccccc2)nnc1-c1ccco1 (stereo unspecified) 1.08
CC(NC(=O)c1ccco1)C1CC2CCC1C2 (stereo unspecified) 2.02
CC(C1CC2CCC1C2)n1c(-c2cccn2C)n[nH]c1=S (stereo unspecified) 1.64
CC(C1CC2CCC1C2)n1c(SCC#N)nnc1-c1cccs1 (stereo unspecified) 1.26
COc1cccc(Cc2n[nH]c(=S)n2C(C)C2CC3CCC2C3)c1 (stereo unspecified) 1.77
CC(C)Oc1ccccc1C(=O)Nc1cccc(NC(=O)c2ccccc2OC(F)(F)F)c1 1.86
COc1cc(OC)cc(-c2n[nH]c(=S)n2C(C)C2CC3CCC2C3)c1 (stereo unspecified) 1.79
COc1ccccc1C(=O)Nc1cccc(NC(=O)c2cccc3ccccc23)c1 1.82
CC(C1CC2CCC1C2)n1c(-c2ccncc2)n[nH]c1=S (stereo unspecified) 2.29
CC(C1CC2CCC1C2)n1c(-c2cccc(F)c2)n[nH]c1=S (stereo unspecified) 1.67
CC(C)c1ccccc1C(=O)Nc1cccc(NC(=O)c2ccccc2OC(F)(F)F)c1 1.83
C[C@H](C1CCCCC1)n1c(-c2ccco2)n[nH]c1=S 1.4
CC(C1CC2CCC1C2)n1c(-c2cccnc2)n[nH]c1=S (stereo unspecified) 1.93
CC(C1CC2CCC1C2)n1c(SCC(=O)c2ccccc2)nnc1-c1ccco1 (stereo unspecified) 0.756
CC(C1CC2CCC1C2)n1c(-c2cccs2)n[nH]c1=S (stereo unspecified) 1.23
COc1cccc(-c2nnc(S(C)(=O)=O)n2C(C)C2CC3CCC2C3)c1 (stereo unspecified) 1.85
CC(C1CC2CCC1C2)n1c(-c2ccccc2F)n[nH]c1=S (stereo unspecified) 1.75
COc1ccc(CCSc2nnc(-c3ccco3)n2C(C)C2CC3CCC2C3)cc1OC (stereo unspecified) 0.848
COc1cccc(-c2n[nH]c(=S)n2C(C)C2CC3CCC2C3)c1OC (stereo unspecified) 1.62
COc1ccccc1C(=O)Nc1cc(NC(=O)c2ccccc2C(C)C)ccc1F 1.84

outcome, inactive:
CC(C1CC2CCC1C2)n1c(-c2ccc(N(C)C)cc2)n[nH]c1=S (stereo unspecified)
